≈ marks a conversion by molar mass, not a printed value.
Tests used:
[1] = Stability in FaSSiF at pH 6.5 at 37 °C incubated for 4 hrs
[2] = tested on: Human immunodeficiency virus 1; test: Antiviral activity against HIV1 infected in human MT4 cells expressing GFP incubated for 48 to 72 hrs in absence of 50% normal human serum by multiple round viral replication kinetics assay; type: functional
[3] = Stability in SGF at pH 1.8 at 37 °C incubated for 4 hrs
[4] = AUC (0 to infinity) in beagle dog at 2 mg/kg, po by LC-MS/MS method; type: ADME, organism-based, Canis lupus familiaris; design: dose 2 mg/kg, route oral, time infinity; conditions: beagle, in vivo
[5] = Solubility in FaSSiF at pH 6.5 at room temperature incubated for 4 hrs; type: physicochemical
Canis familiaris [6] = test: AUC (0 to infinity) in beagle dog assessed as (1R,2R,5S)-8'-(3-chloro-4-fluorobenzyl)-6'-hydroxy-2'-((S)-2-hydroxypropyl)-9',10'-dihydro-1'H-spiro[bicyclo[3.1.0]hexane-2,3'-imidazo[5,1-a][2,6]naphthyridine]-1',5',7'(2'H,8'H)-trione level at 10 mg/kg, po by LC-MS/MS method; type: ADME, organism-based, Canis lupus familiaris; design: dose 10 mg/kg, time infinity, route oral; conditions: in vivo
Procedure, shortened: (§1)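 Oral rising-dose studies were run in beagle dogs with prodrugs, at doses normalized to account for the promoiety so that they give the actual parent dose administered. The read-out was plasma exposure (AUC) of the parent compound.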

[7] = AUC (0 to infinity) in jugular vein of portal vein-cannulated beagle dog at 10 mg/kg, po by LC-MS/MS method; type: ADME, organism-based, Canis lupus familiaris; design: dose 10 mg/kg, time infinity, route oral
Procedure, shortened: (§2)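 Portal vein-cannulated dogs received the prodrugs orally at doses normalized to 10 mg/kg of the parent molecule. Prodrug and parent concentrations were determined in plasma collected from the portal and jugular veins, and AUC was derived for each analyte at each site.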

[8] = Permeability in LLC-PK1 cells at 1 uM incubated for 3 hrs by LC-MS/MS method; type: ADME, cell-based, Sus scrofa; conditions: pig, read-out: permeability
[9] = (§3) AUC (0 to infinity) in jugular vein of portal vein-cannulated beagle dog assessed as (1R,2R,5S)-8'-(3-chloro-4-fluorobenzyl)-6'-hydroxy-2'-((S)-2-hydroxypropyl)-9',10'-dihydro-1'H-spiro[bicyclo[3.1.0]hexane-2,3'-imidazo[5,1-a][2,6]naphthyridine]-1',5',7'(2'H,8'H)-trione level at 10 mg/kg, po by LC-MS/MS method; type: ADME, organism-based, Canis lupus familiaris; design: dose 10 mg/kg, route oral, time infinity; conditions: in vivo
Procedure, shortened: as §2

Canis familiaris [10] = test: AUC (0 to infinity) in beagle dog assessed as (1R,2R,5S)-8'-(3-chloro-4-fluorobenzyl)-6'-hydroxy-2'-((S)-2-hydroxypropyl)-9',10'-dihydro-1'H-spiro[bicyclo[3.1.0]hexane-2,3'-imidazo[5,1-a][2,6]naphthyridine]-1',5',7'(2'H,8'H)-trione level at 2 mg/kg, po by LC-MS/MS method; type: ADME, organism-based, Canis lupus familiaris; design: dose 2 mg/kg, time infinity, route oral; conditions: in vivo
Procedure, shortened: as §1

[11] = AUC (0 to infinity) in portal vein of portal vein-cannulated beagle dog at 10 mg/kg, po by LC-MS/MS method; type: ADME, organism-based, Canis lupus familiaris; design: dose 10 mg/kg, time infinity, route oral
Procedure, shortened: as §2

[12] = Permeability in MDCK2 cells at 1 uM incubated for 3 hrs by LC-MS/MS method; type: ADME, cell-based, Canis lupus familiaris, MDCK-II; conditions: dog, MDCK; read-out: permeability
[13] = as §3, with “portal” for “jugular”; type: ADME, organism-based, Canis lupus familiaris; design: dose 10 mg/kg, route oral, time infinity; conditions: in vivo
Procedure, shortened: as §2

[14] = (§4) AUC (0 to infinity) in portal vein of portal vein-cannulated beagle dog assessed as (1R,2S,5R)-8'-(3-chloro-4-fluorobenzyl)-6'-hydroxy-1-(hydroxymethyl)-2'-methyl-9',10'-dihydro-1'H-spiro[bicyclo[3.1.0]hexane-2,3'-imidazo[5,1-a][2,6]naphthyridine]-1',5',7'(2'H,8'H)-trione level at 10 mg/kg, po by LC-MS/MS method; type: ADME, organism-based, Canis lupus familiaris; design: dose 10 mg/kg, route oral, time infinity; conditions: in vivo
Procedure, shortened: as §2

[15] = as §4, with “in jugular” for “in portal”; type: ADME, organism-based, Canis lupus familiaris; design: dose 10 mg/kg, time infinity, route oral; conditions: in vivo
Procedure, shortened: as §2

Canis familiaris [16] = test: AUC (0 to infinity) in beagle dog assessed as c(1R,2S,5R)-8'-(3-chloro-4-fluorobenzyl)-6'-hydroxy-1-(hydroxymethyl)-2'-methyl-9',10'-dihydro-1'H-spiro[bicyclo[3.1.0]hexane-2,3'-imidazo[5,1-a][2,6]naphthyridine]-1',5',7'(2'H,8'H)-trione evel at 2 mg/kg, po by LC-MS/MS method; type: ADME, organism-based, Canis lupus familiaris; design: dose 2 mg/kg, route oral, time infinity; conditions: in vivo
Procedure, shortened: as §1

Canis familiaris [17] = test: AUC (0 to infinity) in beagle dog assessed as (1R,2S,5R)-8'-(3-chloro-4-fluorobenzyl)-6'-hydroxy-1-(hydroxymethyl)-2'-methyl-9',10'-dihydro-1'H-spiro[bicyclo[3.1.0]hexane-2,3'-imidazo[5,1-a][2,6]naphthyridine]-1',5',7'(2'H,8'H)-trione level at 30 mg/kg, po by LC-MS/MS method; type: ADME, organism-based, Canis lupus familiaris; design: dose 30 mg/kg, route oral, time infinity; conditions: in vivo
Procedure, shortened: as §1

Canis familiaris [18] = test: AUC (0 to infinity) in beagle dog assessed as (1R,2R,5S)-8'-(3-chloro-4-fluorobenzyl)-6'-hydroxy-2'-((S)-2-hydroxypropyl)-9',10'-dihydro-1'H-spiro[bicyclo[3.1.0]hexane-2,3'-imidazo[5,1-a][2,6]naphthyridine]-1',5',7'(2'H,8'H)-trione level at 100 mg/kg, po by LC-MS/MS method; type: ADME, organism-based, Canis lupus familiaris; design: dose 100 mg/kg, time infinity, route oral; conditions: in vivo
Procedure, shortened: as §1

SMILES | remaining at 4 h [1] [%] | IP [2] [nM] | remaining at 4 h [3] [%] | AUC(0-inf) [4] [µM·h] | solubility at 4 h [5] [µg/mL] | AUC (Canis familiaris [6]) [µM·h] | AUC(0-inf) [7] [µM·h] | Papp at 3 h, 1 µM [8] [×10⁻⁶ cm/s] | AUC [9] [µM·h] | AUC (Canis familiaris [10]) [µM·h] | AUC(0-inf) [11] [µM·h] | Papp at 3 h, 1 µM [12] [×10⁻⁶ cm/s] | AUC [13] [µM·h] | AUC [14] [µM·h] | AUC [15] [µM·h] | AUC (Canis familiaris [16]) [µM·h] | AUC (Canis familiaris [17]) [µM·h] | AUC (Canis familiaris [18]) [µM·h]
C[C@@H](CN1C(=O)c2c3c(c(O)c(=O)n2[C@@]12CC[C@H]1C[C@H]12)C(=O)N(Cc1ccc(F)c(Cl)c1)CC3)OP(=O)(O)O | > 98 | 1580 | > 98 | 6.8 | 2300 (≈ 3950 µM) |  |  |  |  |  |  |  |  |  |  |  |  | 
C[C@@H](CN1C(=O)c2c3c(c(O)c(=O)n2[C@@]12CC[C@H]1C[C@H]12)C(=O)N(Cc1ccc(F)c(Cl)c1)CC3)OC(=O)[C@@H](N)CCCCN | 90 | 40 | 90 | 6.8 | > 2000 |  |  |  |  |  |  |  |  |  |  |  |  | 
CC(C)OC(=O)OCOc1c2c(c3n(c1=O)[C@@]1(CC[C@H]4C[C@H]41)N(C[C@H](C)O)C3=O)CCN(Cc1ccc(F)c(Cl)c1)C2=O | > 98 | 178 | > 98 |  | 250 (≈ 404 µM) | 128 | 0.034 | 26.7 | 33.9 | 23 | 1.12 | 23.5 | 23.9 |  |  |  |  | 
CC(C)OC(=O)OCOc1c2c(c3n(c1=O)[C@]1(CC[C@@H]4C[C@@]41CO)N(C)C3=O)CCN(Cc1ccc(F)c(Cl)c1)C2=O | > 98 | 16 | > 98 |  | 500 (≈ 828 µM) |  | 0.037 | 26.5 |  |  | 2.55 | 19.7 |  | 27.3 | 30.4 | 5 | 284 | 
CC(C)OC(=O)OCOc1c2c(c3n(c1=O)[C@@]1(CC[C@H]4C[C@H]41)N(C[C@H](C)OP(=O)(O)O)C3=O)CCN(Cc1ccc(F)c(Cl)c1)C2=O | > 98 | >4200 | > 98 |  | > 2000 |  |  |  |  |  |  |  |  |  |  |  |  | 570

— ChEMBL document CHEMBL3621084, “Discovery of 2-Pyridinone Aminals: A Prodrug Strategy to Advance a Second Generation of HIV-1 Integrase Strand Transfer Inhibitors” (J Med Chem, 2015)
